The source of these data is ChEMBL document CHEMBL4513216, “Probing the Open Global Health Chemical Diversity Library for Multistage-Active Starting Points for Next-Generation Antimalarials” (ACS Infect Dis, 2020).

A short description of the data set: Toxicity liver stage against HepG2, at 10uM. Format: cell-based. Also noted: test concentration 10 uM, cell line HepG2-A16-CD81EGFP. To be noted: human, HepG2-A16-CD81EGFP cells; read-out: INHIBITION
In outline: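 Uninfected HepG2-A16-CD81EGFP cells, 3 × 10^3 per well, 1536-well, plated on prespotted compound at 10 μM final, parasite-free screening media added to match infected plates; puromycin 10 μM positive, DMSO 0.5% negative; run in parallel with 48 h PbLuc assay at 37 °C, 5% CO2; viability by CellTiter-Glo luminescence, normalized to controls.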
Take `CC(C)c1cc(CN(C)C(=O)CN2CCNC2=O)no1`: the cytotoxicity at 10 µM was -6.1%.

Take `Cn1ncc2c(=O)[nH]c(CN3CCCC3c3cccc(F)c3)nc21` (stereo not drawn): the cytotoxicity at 10 µM is -9.14%.

On to `CN(C)c1ccc(C(=O)N2CCC(c3cc4cnccc4[nH]3)CC2)cc1`, for which the cytotoxicity at 10 µM stood at 1.12%.

On to `Cc1cnn(CC2CCCCN2C(=O)c2cccnc2N(C)C)c1` (stereo not drawn), for which the cytotoxicity at 10 µM is -7.37%.

Take `Cc1nc(CN2CCC3(CCCN(Cc4ccncc4)C3)C2=O)cs1` (stereo not drawn): the cytotoxicity at 10 µM was determined as 1.38%.

For the molecule `O=S(=O)(c1ccccc1F)N1CCCC(c2nccs2)C1` (stereo not drawn), the cytotoxicity at 10 µM is -11%.

Regarding `CC(C)CCN(C(=O)Nc1cccc(C(=O)N(C)C)c1)C1CC1`, the cytotoxicity at 10 µM was -14.2%.

`OCc1csc(N2CCN(Cc3cccc(F)c3)CC2)n1`: the cytotoxicity at 10 µM is -4.9%.

In the case of `CN(C)c1ccc(NC(=O)c2ccnn2C)nc1`, the cytotoxicity at 10 µM was 15.1%.

`COc1ccc(CN2CCCC2)cc1Oc1cccc(C#N)n1`: the cytotoxicity at 10 µM was found to be 7.01%.

Regarding `CSCC[C@H](N)c1nnc(SCc2cc(C)ccc2C)o1`, the cytotoxicity at 10 µM is 0.0308%.

`CCOc1cc(CNC(C)c2ccc(F)cc2)ccn1` (stereo not drawn): the cytotoxicity at 10 µM came to 10.9%.

As for `CN1[C@@H]2CC[C@H]1CN(c1cc(Sc3cccs3)nc(N)n1)CC2`, the cytotoxicity at 10 µM was -8.02%.

Regarding `COc1cc(C(=O)N(Cc2cnn(C)c2)C(C)C)ccc1OCC(N)=O`, the cytotoxicity at 10 µM was -5.45%.

Take `CN1CC2(CCCN(Cc3nnc(-c4ccccc4)o3)CC2)OC1=O` (stereo not drawn): the cytotoxicity at 10 µM was 0.184%.

Turning to `CO[C@H]1CC[C@H]2[C@H]1OCCN2CCOCc1ccccc1`, the cytotoxicity at 10 µM is -114%.

For `COCc1cccc(NCc2cccnc2)c1`, the cytotoxicity at 10 µM was determined as 4.16%.

For `CCc1noc(CN2CCCN(Cc3cccs3)CC2)n1`, the cytotoxicity at 10 µM amounted to 2.76%.

In the case of `O=S(=O)(NC1CCCN(c2ncccn2)C1)N1CCCCCC1` (stereo not drawn), the cytotoxicity at 10 µM came to 12.7%.

Consider `Cc1ccc2c(n1)N(C)CCN(Cc1ccco1)C2`, for which the cytotoxicity at 10 µM was -4.97%.

`c1ccc(-n2cc(CNCC3CCCN3c3cccnn3)nn2)cc1` (stereo not drawn): the cytotoxicity at 10 µM is -1.47%.

Turning to `COC(CNC(=O)C1CCN(S(C)(=O)=O)CC1)c1ccc(C)s1` (stereo not drawn), the cytotoxicity at 10 µM was -0.0506%.

Take `COc1ccc2c(C)c(C(=O)NC3CCOCC3)oc2c1`: the cytotoxicity at 10 µM turned out to be 15.2%.

With `O=C(NCc1ccc(CO)cc1)C1CCOc2ccccc2C1` (stereo not drawn), the cytotoxicity at 10 µM was -3.54%.

Turning to `CN(C)CCN1C(=O)CCCC12CCCN(Cc1ccc[nH]1)C2` (stereo not drawn), the cytotoxicity at 10 µM was -10.1%.

`O=c1cc(Cn2cncn2)nc2n1CCCN(CC1CC1)C2`: the cytotoxicity at 10 µM is -2.65%.

`CCC1=N[C@@]2(CC[C@@H]3CN(S(=O)(=O)CC)C[C@@H]32)C(=O)N1CC(C)C`: the cytotoxicity at 10 µM is -0.0582%.

With `Cc1cc(C)c2c(c1)C(NC(=O)CSCC(N)=O)CCO2` (stereo not drawn), the cytotoxicity at 10 µM was -6.94%.

`CCc1[nH]c2c(CNC(=O)C3CCCN(C)C3)cc(C)cc2c1C` (stereo not drawn): the cytotoxicity at 10 µM was -15.6%.

As to `CCN(CC(=O)N(C)C)C(=O)c1ccc(-c2nc(C)cs2)cc1`, the cytotoxicity at 10 µM stood at 6.98%.

In the case of `O=C(NCCn1ccnc1)N1CCN(Cc2cccs2)CC1`, the cytotoxicity at 10 µM was -7.49%.

`COc1ccc(S(=O)(=O)NC(=O)c2c(C)noc2C(C)C)cc1OC`: the cytotoxicity at 10 µM is -2.23%.

As to `CCS(=O)(=O)c1ccc(N2CCC(NC(=O)NC(C)CO)CC2)cc1` (stereo not drawn), the cytotoxicity at 10 µM came to 13.9%.

For the molecule `CN1CCOCC12CCN(C(=O)C1CCC1)CC2`, the cytotoxicity at 10 µM came to 0.64%.

Consider `Cn1ccnc1CN1CCN(c2ccc(C#N)cn2)CC1`, for which the cytotoxicity at 10 µM was -4.2%.

As for `CN(Cc1ccncc1)C(=O)CCNS(=O)(=O)c1cccnc1`, the cytotoxicity at 10 µM amounted to 0.541%.

As for `CC(C)NC(=O)CCC(=O)N1CCC(c2noc3cc(F)ccc23)CC1`, the cytotoxicity at 10 µM came to 2.13%.

Take `CC(C)c1nnc2n1CC(CNCc1ccsc1)CC2` (stereo not drawn): the cytotoxicity at 10 µM is -1.61%.

`N#Cc1cc(N2CCC(S(N)(=O)=O)CC2)c2ccccc2n1`: the cytotoxicity at 10 µM was -5.03%.

For the molecule `CC(C)=CCN1C[C@@H]2CC[C@H]1CN(C(=O)CCc1nnc(C)[nH]1)C2`, the cytotoxicity at 10 µM was -6.57%.

On to `Cc1nc(CNC(=O)NCc2ccc(OCC3CC3)nc2)cs1`, for which the cytotoxicity at 10 µM worked out at 5.07%.

Consider `O=C(CCn1ccc(=O)[nH]c1=O)N1CCC(Oc2ccccn2)CC1`, for which the cytotoxicity at 10 µM is -1.47%.

In the case of `CN(C)c1ncccc1CNCc1ccc(N2CCOCC2)cc1`, the cytotoxicity at 10 µM came to 5.95%.

On to `CC(C)(C)CN1CCOC[C@H]1c1nc(-c2cccc(F)c2)c[nH]1`, for which the cytotoxicity at 10 µM is -3.79%.

For the molecule `Nc1cccnc1N1CCC(C(F)(F)F)CC1`, the cytotoxicity at 10 µM is 8.19%.

`COc1ccc(OC(F)F)c(NCC(=O)NCC(=O)N2CCCC2)c1`: the cytotoxicity at 10 µM is -0.77%.

`CN(C)c1ccc(CNC(=O)NCCc2ccccn2)cn1`: the cytotoxicity at 10 µM is -4.66%.

In the case of `CC(=O)c1cc(C(=O)N2CCC3(CC2)Nc2ccccc2NC3=O)cs1`, the cytotoxicity at 10 µM came out at 3.54%.

Consider `CCC(=O)N1CCN(C)C(=O)C(Cc2ccccc2-c2cccs2)C1` (stereo not drawn), for which the cytotoxicity at 10 µM turned out to be 4.89%.

For `CC(C)OCCSCCn1nc2ccccn2c1=O`, the cytotoxicity at 10 µM stood at 3.36%.

As for `CNC(=O)[C@H]1C[C@@H]2CN(S(=O)(=O)c3ccccc3)C[C@@H]2N1C`, the cytotoxicity at 10 µM was -5.27%.

With `NC(=O)C1CCCN1c1cc(N2CCc3ccccc3C2)ncn1` (stereo not drawn), the cytotoxicity at 10 µM was -0.918%.

For `CC(=O)Nc1nc(C(=O)NCc2ccc(N3CCCCC3)cc2)cs1`, the cytotoxicity at 10 µM is -2.75%.

For `CN(Cc1cccs1)C1CCC[C@@H]2CN(C(=O)c3cccn3C)C[C@H]12` (stereo partly drawn), the cytotoxicity at 10 µM is 22.6%.

With `CN1C(=O)C2(CC(=O)Nc3c2cnn3C(C)(C)C)c2ccccc21` (stereo not drawn), the cytotoxicity at 10 µM was -4.5%.

Turning to `CC(C)N(C)Cc1nnc2n1CCCN(C(=O)C1CCCO1)C2` (stereo not drawn), the cytotoxicity at 10 µM amounted to 19%.

Consider `CC(=O)N1CC2(CCCN(Cc3ccc(Cl)cc3)C2)Cc2ccccc21` (stereo not drawn), for which the cytotoxicity at 10 µM came to 10.6%.

As for `CCOCCN1CCN(CC(O)c2ccc(F)cc2)CC1` (stereo not drawn), the cytotoxicity at 10 µM was -8.92%.

Consider `Cn1nccc1CNS(=O)(=O)c1cc(F)ccc1Br`, for which the cytotoxicity at 10 µM was 11.8%.

Consider `CCC[C@@H]1CN(Cc2ccccc2OC(F)(F)F)C[C@H]1NC(C)=O`, for which the cytotoxicity at 10 µM is 5.5%.

With `CC(CN(C)C(=O)c1cn(C)nc1-c1ccc(F)cc1F)C(=O)O` (stereo not drawn), the cytotoxicity at 10 µM came out at 0.184%.

With `CSCC(CCO)NC(=O)Nc1ccc(C)cc1Br` (stereo not drawn), the cytotoxicity at 10 µM is -11.8%.

As to `COc1ncc(NS(=O)(=O)c2ccc(F)cc2F)cn1`, the cytotoxicity at 10 µM was -3.96%.

`Cc1n[nH]c(=O)c2c(NC(=O)CN3CCOCC3C)oc(C)c12` (stereo not drawn): the cytotoxicity at 10 µM is -0.219%.

In the case of `CN1CCOC(C)(C(=O)Nc2nccs2)C1` (stereo not drawn), the cytotoxicity at 10 µM was found to be 4.92%.

Take `c1cncc(-c2noc(CN3CCOC(Cn4cccn4)C3)n2)c1` (stereo not drawn): the cytotoxicity at 10 µM was -11.4%.

As for `COc1ccc(-c2nc3c([nH]2)CCNC3C(=O)O)c2ccc(C)nc12` (stereo not drawn), the cytotoxicity at 10 µM was 0.562%.

For `Cn1ccc(C(=O)N2CCOC(c3ccccc3)C2)cc1=O` (stereo not drawn), the cytotoxicity at 10 µM was -0.944%.

`CC(C)Cc1ccc(S(=O)(=O)NCCCN2CCNC(=O)C2)cc1`: the cytotoxicity at 10 µM was -4.36%.

On to `Cc1nc(COc2ccc(OC(C)C(N)=O)cc2)oc1C` (stereo not drawn), for which the cytotoxicity at 10 µM is -1.65%.

With `Cc1ccccc1OC1CCN(CC(=O)Nc2cnn(C)c2C)CC1`, the cytotoxicity at 10 µM was -8.09%.

For the molecule `CN1CCCC1CCn1ccnc1-c1ccc2ccccc2n1` (stereo not drawn), the cytotoxicity at 10 µM was found to be 0.0773%.

In the case of `COc1cccc2c1CCN(C(=O)NCc1nnc3ccccn13)C2`, the cytotoxicity at 10 µM amounted to 0.67%.

Consider `CC(C)Oc1ncnc2c1CCN(Cc1ccco1)CC2`, for which the cytotoxicity at 10 µM turned out to be 8.49%.

With `COc1ccc(OC)c(CNc2nnc(C(C)(C)C)o2)c1`, the cytotoxicity at 10 µM is -6.1%.

With `Cn1cc(CNc2ccc(F)c(N3CCCS3(=O)=O)c2)cn1`, the cytotoxicity at 10 µM is -12.8%.

In the case of `Cc1nc(CN2CCC3(CC2)NC(=O)CC3c2ccccc2)cs1` (stereo not drawn), the cytotoxicity at 10 µM is 4.33%.

Turning to `CN(C)c1nccc(C2CCN(C3CCCCC3O)CC2)n1` (stereo not drawn), the cytotoxicity at 10 µM was determined as 1.98%.

In the case of `CC(=O)c1ccc(N2CCC3(CCC(=O)N(CCCO)C3)CC2)nc1`, the cytotoxicity at 10 µM amounted to 4.81%.

Take `CC(C)Nc1nc(N2CCOCC2)nc2c1CN(CC(=O)N(C)C)CC2`: the cytotoxicity at 10 µM came to 7.77%.

With `Cc1cnn(Cc2ccc(NC(=O)N3CCCCC3CO)cc2)c1` (stereo not drawn), the cytotoxicity at 10 µM came out at 56.1%.

Regarding `Cc1nc(CN2CCO[C@H]3CN(C(=O)c4ccncc4)C[C@H]32)cs1`, the cytotoxicity at 10 µM is -146%.

In the case of `CCN(Cc1ccoc1)C(=O)NC1CCN(CC2CC2)C1` (stereo not drawn), the cytotoxicity at 10 µM is -0.525%.

Consider `CCN(Cc1cccc2c1OCCO2)C(=O)NC(C)(C)C`, for which the cytotoxicity at 10 µM was -20.9%.

Take `COCCN1CC[C@]2(CN(Cc3cccnc3)C[C@H]2C)C1=O`: the cytotoxicity at 10 µM was -4.66%.

In the case of `COC(C)(C)C(=O)N1Cc2cnc(C(C)(C)C)nc2C1`, the cytotoxicity at 10 µM was -121%.

As for `CC(C)CCc1n[nH]c(C(=O)O)c1I`, the cytotoxicity at 10 µM is -1.93%.

With `Cc1ccccc1CNCc1cc(Cl)ccc1O`, the cytotoxicity at 10 µM is -5.9%.

Consider `COC1[C@@H]2CC[C@H]1CN(c1nc(C)nc3ccsc13)C2` (stereo partly drawn), for which the cytotoxicity at 10 µM was determined as 18%.

Turning to `CCn1nc(C)c2nc(C(C)C)nc(N3CCCC3)c21`, the cytotoxicity at 10 µM is -1.61%.

In the case of `c1ccc(C(NCc2nnc(-c3ccco3)o2)C2CCC2)cc1` (stereo not drawn), the cytotoxicity at 10 µM was -48.7%.

As for `CC(=O)NCC(=O)N1Cc2cnc(CC(C)C)nc2C1`, the cytotoxicity at 10 µM was -6.12%.

On to `Cc1nc(CN(CCS(C)(=O)=O)C(C)C)cs1`, for which the cytotoxicity at 10 µM was -44.2%.

For `Cc1cc(C(=O)NC2CCCCNC2=O)c(=O)[nH]c1C` (stereo not drawn), the cytotoxicity at 10 µM was -3.35%.

Consider `CCCc1nc(C(=O)NCCCn2nnc3ccccc32)cs1`, for which the cytotoxicity at 10 µM is -14%.

`Cc1cc(NC(=O)CN2CCCC2c2noc(C(C)C)n2)on1` (stereo not drawn): the cytotoxicity at 10 µM is -6.31%.

In the case of `O=C(C1CCCC1)N1CCC(Nc2ccncn2)CC1`, the cytotoxicity at 10 µM was -57.7%.

Turning to `CCNc1cc2c(nn1)CCN(C(=O)C1Cc3ccccc3O1)C2` (stereo not drawn), the cytotoxicity at 10 µM was -9.32%.
